Experimental data: publication PMC2119492 (The Journal of Cell Biology, 1993)

How the values were obtained:
Type in all cases: cell-based, Saccharomyces cerevisiae
[1] = tested on: wild-type cells (RH144-3D); assay: 35S-a-factor internalization assay; conditions: after a 34 °C preincubation; data not shown
end3 cells (RH266-1D) [2] = assay: a-factor sensitivity halo assay; conditions: 24 °C
How it was run: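 Halo assay. Early log-phase cells were counted, washed with YPUAD and embedded in YPUAD containing 0.8% agar at 47°C. Disks containing α-factor were placed on the agar surface, and the radius of the growth-inhibition zone was read. The radius is logarithmically proportional to strain sensitivity.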

[3] = tested on: wild-type cells (RH144-3D); assay: LY-CH accumulation in the vacuole; conditions: LY 4 mg/ml, fluorescence microscopy, minimum of 46 cells counted
How it was run: (§1)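 Cells grown overnight at 24°C, then harvested and split. One half stayed at 24°C. The other was shifted slowly to 35°C by resetting the water bath, and lucifer yellow CH (4 mg/ml) was added once 35°C was reached. Cells were washed extensively in ice-cold 50 mM sodium succinate pH 5 with 10 mM sodium azide, then viewed by Nomarski and fluorescence optics with 20–25 s exposures. Cells with clear vacuolar staining were scored positive. Cells without staining but with a vacuole visible by Nomarski were scored negative.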

end4 cells (RH268-1C) = assay: LY-CH accumulation in the vacuole; conditions: LY 4 mg/ml, fluorescence microscopy, minimum of 46 cells counted
How it was run: as §1

end3 cells (RH266-1D) [4] = assay: LY-CH accumulation in the vacuole; conditions: LY 4 mg/ml, fluorescence microscopy, minimum of 46 cells counted
How it was run: as §1

## C[C@@H]1C[C@@H]([C@H](O)CC2CC(=O)NC(=O)C2)C(=O)[C@@H](C)C1 [cycloheximide]
[1]
  effect of cycloheximide on a-factor internalization kinetics: identical to cells which receive no cycloheximide

## alpha-factor
end3 cells (RH266-1D) [2]
  a-factor needed to form the same size halo, relative to end4 or wild-type cells: approximately two times less

## Lucifer yellow-CH [LY]
[3]; 24 °C, 2 h
  % of cells showing vacuolar labeling: 92%
[3]; 35 °C, 1 h
  % of cells showing vacuolar labeling: 97%
end4 cells (RH268-1C); 24 °C, 2 h
  % of cells showing vacuolar labeling: 10%
end4 cells (RH268-1C); 35 °C, 1 h
  % of cells showing vacuolar labeling: 0%
end3 cells (RH266-1D) [4]; 24 °C, 2 h
  % of cells showing vacuolar labeling: 4%
end3 cells (RH266-1D) [4]; 35 °C, 1 h
  % of cells showing vacuolar labeling: 4%
